Screens: PubChem BioAssay, The Scripps Research Institute Molecular Screening Center
In the library only some 3.9% were active in any assay of this set; here they are far more common.
M1 ag: human M1 muscarinic receptor agonism; 360,000 tested, 0.33% active; activation, % at 3 µM; CHO-K1 hM1, Fluo-8 calcium fluorescence, agonist mode; 0% DMSO, 100% acetylcholine EC100;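 active means activation above the run's mean compound activation plus 3 SD, cut at about 16% in these data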;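 further: peak over basal fluorescence ratio within a 140 s kinetic read after compound addition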
TAAR1 antagonist: human TAAR1 antagonism. Q96RJ0. CHO RD-HGA16 TAAR1, Fluo-8 calcium fluorescence, antagonist. inhibition, % at 3 µM. 360,000 tested, 1.5% active. AID 624466;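 active means inhibition above a per-plate cutoff, the mean inhibition of test compounds on that plate plus 3 SD, cut at about 49% in these data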
Target sequence (Q96RJ0 whole entry, looked up): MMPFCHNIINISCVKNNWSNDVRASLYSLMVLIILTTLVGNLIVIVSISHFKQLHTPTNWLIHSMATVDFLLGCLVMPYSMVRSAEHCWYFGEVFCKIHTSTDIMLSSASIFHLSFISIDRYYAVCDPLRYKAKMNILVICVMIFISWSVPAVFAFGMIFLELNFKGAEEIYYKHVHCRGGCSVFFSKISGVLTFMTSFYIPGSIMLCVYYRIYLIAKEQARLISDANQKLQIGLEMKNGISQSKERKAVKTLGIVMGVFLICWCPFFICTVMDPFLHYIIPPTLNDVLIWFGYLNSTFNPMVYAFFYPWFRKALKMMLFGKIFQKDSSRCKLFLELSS
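Test system – hTAAR1-expressing CHO RD-HGA16 cells, Gα16-coupled · Also added – β-PEA at EC80 concentration, post-compound challenge · Compound – 3 µM, single point · Incubation – dye loading 75 min at 37 °C, then 30 min room temperature · Measured by – Fluo-8 intracellular calcium dye fluorescence, real-time kinetic reads · Benchmarks – vehicle and agonist controls · Replicates – singlicate, one well per test compound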
CHRM1 antagonist: blocks human M1 muscarinic receptor | P11229 | CHO-K1 hM1, Fluo-8 calcium fluorescence, ACh EC80 antagonist | inhibition, % at 3 µM | 360,000 tested, 1.3% active | AID 588852;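 active means percent inhibition above its own plate's cutoff, namely the mean of that plate's compound wells plus 3 SD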;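 further: peak over basal fluorescence ratio during 140 s after agonist addition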
m5-HT2A agonist: mouse HTR2A agonism via beta-arrestin recruitment; activation, % at 7.6 µM; AID 624169; P35363; CHO-K1 mHTR2A beta-arrestin complementation, luminescence; percent of 30 µM serotonin response; 360,000 tested, 0.66% active;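 active means activation above a run cutoff, the mean activation of all tested compounds plus 3 SD, cut at about 14% in these data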
CHRM1 PAM: positive allosteric modulators of human M1 muscarinic receptor; CHO-K1 hM1, Fluo-8 calcium fluorescence, ACh EC20; 0% = ACh EC20, 100% = maximal ACh; activation, % at 3 µM; 360,000 tested, 0.088% active; AID 588819; in the data active means activation above about 19%, passing the limit was not always enough
TAAR1 agonist: human TAAR1 agonism | CHO RD-HGA16 TAAR1, Fluo-8 calcium fluorescence; vehicle wells 0%, saturating PEA agonist 100% | Q96RJ0 | activation, % at 3 µM | 360,000 tested, 0.99% active;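 active means activation above the mean activation of all test compounds in the run plus 3 SD, cut at about 38% in these data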
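System: CHO-derived RD-HGA16 cells with stable Gα16 and human TAAR1 / Times: 17-24 h plating, Fluo-8 75 min 37 °C, 30 min RT / Technique: calcium-sensitive Fluo-8 signal, excitation 470-495, emission 515-575 nm / Measure: % activation relative to PEA EC100 response / Benchmarks: DMSO and PEA EC100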
MOR ag counter: OPRM1 agonism in mouse HTR2A counterscreen; activation, % at 9.3 µM; shares compounds with m5-HT2A agonist; U2OS OPRM1 beta-arrestin PathHunter, luminescence; DMSO 0%, DAMGO 9.3 µM 100%; 2,300 tested, 5.3% active;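 active means mean activation above the mean of DMSO-only wells plus 3 SD, cut at about 0.5% in these data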
m5-HT2A ag conf: confirmation of mouse HTR2A serotonin receptor agonists; CHO-K1 PathHunter beta-arrestin recruitment, luminescence; DMSO 0%, 30 µM serotonin 100%; shares compounds with m5-HT2A agonist; activation, % at 7.6 µM; 2,300 tested, 19% active;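 active means mean activation across triplicates above the hit threshold derived in the original primary screen, cut at about 15% in these data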
Each line names hits and unclear results; the compound was inactive in the other large screens (follow-up assays come after a bar, where shown); ! = a repeat was not active.

O=C(COc1ccc2ccccc2c1)N1CCN(Cc2c[nH]c3ccccc23)CC1	m5-HT2A agonist 34 | MOR ag counter inactive | m5-HT2A ag conf 19
CCc1ccc(CN2CCN(C(=O)Cc3ccccc3)CC2)cc1	none
CN1CCN(c2nc(N)c(Br)c(Cl)n2)CC1	none
CC(=O)N1CCC(N2CCCC(C(=O)c3cccc(Cl)c3)C2)CC1 (configuration not stated)	CHRM1 antagonist 48, m5-HT2A agonist 36 | MOR ag counter inactive | m5-HT2A ag conf 86
Clc1cccc(N2CCNCC2)n1	m5-HT2A agonist 39 | MOR ag counter inactive | m5-HT2A ag conf 24
COc1ccc(CCNCc2cccn2C)cc1OC	m5-HT2A agonist 25 | MOR ag counter inactive | m5-HT2A ag conf inactive
CCCN1CCO[C@@H]2c3cc(O)ccc3OC[C@H]21	m5-HT2A agonist 58 | MOR ag counter inactive | m5-HT2A ag conf 161
COC(=O)OCC12CCC(O1)C1(C)C(=O)OCC21 (configuration not stated)	none
CCOC(=O)c1cc2ccccc2n1C1CCN(Cc2ccccc2)CC1	none (no result: M1 ag, CHRM1 antagonist, CHRM1 PAM)
CC(C)(C)c1cc(OC(=O)Cc2ccccc2)ccc1O	m5-HT2A agonist 15 | MOR ag counter inactive | m5-HT2A ag conf inactive
C=CCCC1(C2=CCCCC2)C(=O)NC(=O)NC1=O	none
CCCCn1c(O)c(C(=O)/C=C/c2ccc3c(c2)OCO3)c(=O)[nH]c1=O	m5-HT2A agonist 27 | MOR ag counter inactive | m5-HT2A ag conf inactive
C[C@]12CCC(=O)C(O)=C1CC[C@@H]1[C@@H]2CC[C@]2(C)C(=O)CC[C@@H]12	none
CN1CCCC2c3ccccc3CCC21 (configuration not stated)	none
CCOC(=O)COc1ccc2c(c1)c(C(C)=O)c(C)n2Cc1ccccc1	none
COc1cccc(C(=O)C2CCCN(C3CCOCC3)C2)c1 (configuration not stated)	none
Cc1cc(C)n2c(Br)c(CN3CC4CC(C3)c3cccc(=O)n3C4)nc2n1 (configuration not stated)	m5-HT2A agonist 22 | MOR ag counter inactive | m5-HT2A ag conf inactive
Cc1cccc(-n2c(O)c(C=NCCCN3CCOCC3)c(=O)[nH]c2=O)c1C	none
O=C(Cc1ccccc1)N1CCN(Cc2ccccc2Cl)CC1	m5-HT2A agonist 22 | MOR ag counter inactive | m5-HT2A ag conf inactive
C[C@]12CC[C@H](OS(=O)(=O)O)CC1=CC[C@@H]1[C@@H]2CC[C@]2(C)C(=O)CC[C@@H]12	m5-HT2A agonist 15! | MOR ag counter inactive | m5-HT2A ag conf inactive
COC(=O)CC(NC(=S)N1CC2C[C@@H](C1)Cn1c2cccc1=O)C(=O)OC (some centres not stated)	none
CCCCn1c(=O)c(C(=O)NCc2ccco2)c(O)c2ccccc21	none
CCC1CN1P(=S)(N1CC1CC)N1CC1CC (configuration not stated)	none
CC[C@H](C)[C@@H]1NC(=O)CNC(=O)c2csc(n2)[C@H](C(C)(C)O)OC(=O)C(C)(C)[C@H](CCCC(C)(Cl)Cl)OC(=O)c2csc1n2	m5-HT2A agonist 15 | MOR ag counter inactive | m5-HT2A ag conf inactive
Cc1[nH]c2ccc(O)cc2c1CCN	none
O=c1cccc2n1CC1CC2CN(Cc2ccc3c(c2)OCO3)C1 (configuration not stated)	none
Cc1[nH]c2c(C(F)(F)F)cccc2c1CCN	m5-HT2A agonist 48 | MOR ag counter inactive | m5-HT2A ag conf 32
c1ccc(CNCCc2ccc3c(c2)OCO3)nc1	none
Cn1c(O)c(C(=O)c2ccccc2F)c(=O)n(C)c1=O	none
COc1ccc(CN2CCN(C(=O)COc3ccc4ccccc4c3)CC2)c(OC)c1	none
O=C(COc1ccc(Br)cc1)N1CCN(Cc2c[nH]c3ccccc23)CC1	m5-HT2A agonist 56 | MOR ag counter inactive | m5-HT2A ag conf 28
Brc1cccc(CNCCc2ccc3c(c2)OCO3)c1	m5-HT2A agonist 21 | MOR ag counter 1.4 | m5-HT2A ag conf 21
COc1ccc(CCNCc2sccc2C)cc1OC	m5-HT2A agonist 32 | MOR ag counter inactive | m5-HT2A ag conf inactive
Cc1cccc(CN2CCN(C(=O)Cc3ccccc3)CC2)c1	none
COc1ccc(OC)c(CC(=O)N(C)C2CCCN(Cc3ccccc3F)C2)c1 (configuration not stated)	none
Cn1c(O)c(C(=O)c2ccccc2)c(=O)n(C)c1=O	m5-HT2A agonist 18 | MOR ag counter inactive | m5-HT2A ag conf inactive
C[C@H](NC(=O)N1C[C@H]2C[C@@H](C1)c1cccc(=O)n1C2)C(=O)Nc1ccc(F)c(F)c1	none
CCCNC(=O)N1[C@H]2CC[C@@H]1C(C(=O)OC)=C(c1c(C)noc1C)C2	none
Cc1c(C(=O)N2CCC3(CC2)OCCO3)oc2ccc(S(=O)(=O)N3CCCCC3)cc12	none
CCCCC1(CC)COP(=O)(OCC(Cl)(Cl)Cl)OC1 (configuration not stated)	m5-HT2A agonist 20 | MOR ag counter inactive | m5-HT2A ag conf inactive
O=C(/C=C/c1ccc2c(c1)OCO2)c1c(O)n(CCC2=CCCCC2)c(=O)[nH]c1=O	none
O=c1cccc2n1CC1CC2CN(C(c2cccc(F)c2)c2sc3ncnn3c2O)C1 (configuration not stated)	m5-HT2A agonist 16 | MOR ag counter inactive | m5-HT2A ag conf inactive
C[C@]12CCC(OC(=O)CCC(=O)O)CC1=CCC1C2CC[C@]2(C)C(=O)CCC12 (some centres not stated)	none
CCCCCn1c(=O)c(C(=O)NCc2ccco2)c(O)c2ccccc21	m5-HT2A agonist 18 | MOR ag counter inactive | m5-HT2A ag conf inactive
COc1ccc(CCNCc2ccc(C)s2)cc1OC	m5-HT2A agonist 16 | MOR ag counter inactive | m5-HT2A ag conf inactive
O=C1NCCCCC1(Cl)Cl	m5-HT2A agonist 17 | MOR ag counter inactive | m5-HT2A ag conf inactive
CC1(C)CC(N(CCc2ccccc2)Cc2ccccc2)CCO1 (configuration not stated)	none
O=C(c1ccc(N2CC3CC(C2)c2cccc(=O)n2C3)c([N+](=O)[O-])c1)N1CCCCC1 (configuration not stated)	none
